EBV gp42 block = EBV gp42 inhibition | Q1HVG2 | Fluorescence polarization binding assay, mP read-out | inhibition, % (tested at 21.74 µM) | 0.42% of 220,000 active | AID 1085; in the data active = inhibition above about 50%
Target sequence (Q1HVG2 whole entry, looked up): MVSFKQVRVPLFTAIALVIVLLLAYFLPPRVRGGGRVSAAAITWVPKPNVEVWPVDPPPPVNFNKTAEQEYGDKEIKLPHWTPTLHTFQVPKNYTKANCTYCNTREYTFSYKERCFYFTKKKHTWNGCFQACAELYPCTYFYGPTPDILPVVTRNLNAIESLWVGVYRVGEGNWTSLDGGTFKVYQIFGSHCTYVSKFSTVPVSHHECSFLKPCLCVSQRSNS
MEX-5 binding = C. elegans MEX-5 TCR-2 RNA binding activity; Q9XUB2; MEX-5/FITC-TCR2 RNA binding, fluorescence polarization; active compounds read low; activity score (negative = inhibition of binding), % at 10 µM; 0.38% of 300,000 active;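 active = inhibition past about -25% in most replicates, and total fluorescence under double the plate's negative control median, limit read from the data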;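 note: 0% = DMSO and -100% = 5 µM competing unlabeled TCR2 RNA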
Target sequence (Q9XUB2 whole entry, looked up): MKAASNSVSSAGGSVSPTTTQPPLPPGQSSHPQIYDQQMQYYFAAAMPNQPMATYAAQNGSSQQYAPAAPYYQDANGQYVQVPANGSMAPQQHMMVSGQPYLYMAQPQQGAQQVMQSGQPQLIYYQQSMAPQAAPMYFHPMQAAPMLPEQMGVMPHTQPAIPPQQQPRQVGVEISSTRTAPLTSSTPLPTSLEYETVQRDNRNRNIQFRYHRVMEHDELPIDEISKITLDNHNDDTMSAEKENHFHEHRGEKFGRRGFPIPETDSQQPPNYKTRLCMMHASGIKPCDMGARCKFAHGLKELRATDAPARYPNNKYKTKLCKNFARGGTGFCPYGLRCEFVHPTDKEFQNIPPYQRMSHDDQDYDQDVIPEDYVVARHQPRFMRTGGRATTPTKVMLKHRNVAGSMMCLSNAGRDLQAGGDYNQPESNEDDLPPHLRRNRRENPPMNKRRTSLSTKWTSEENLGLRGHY
T cell modulator = modulates CD8 T cell binding to vesicles; response (vesicle binding), % at 7 µM; AID 2052; 2C CD8+ T cell-vesicle binding, flow cytometry; active compounds read low; 0.068% of 330,000 active;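 active = response, share of CD8 T cells binding vesicles, and their 90th percentile fluorescence all below set limits, cut at about 80% in these data, passing the limit was not always enough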;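 note: values below 100% mean blocked vesicle binding to the CD8+ T cells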
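Incubation: binding step 1.5 h, 37 °C, antibody labelling 20 min, ice; system: murine 2C transgenic CD8+ T lymphocytes; technique: cytometric PE anti-B7-1 and Alexa647 anti-CD8 signals after 1% paraformaldehyde fixation; also added: QL9-charged Drosophila Ld/ICAM-1/B7-1 vesicles; control set: naked versus QL9-loaded vesicles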
Keap1 Nrf2 FP = Keap1-Nrf2 (human) interaction inhibition; Q14145; Keap1 Kelch-Nrf2 peptide fluorescence polarization, 1536-well; inhibition, % at 9.4 µM; 0.15% of 340,000 active; in the data active = inhibition above about 12%;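 note: human Keap1 Kelch domain with fluorescein labeled Nrf2 9mer peptide probe; 0% = neutral control wells and 100% = peptide positive control; higher means more block of Keap1 binding to Nrf2 peptide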
LANA DNA inh = blocks KSHV LANA C-terminal domain binding to DNA. inhibition, % at 9 µM. 0.078% of 340,000 active. AID 504423. MBP-C-LANA/FAM-LBS DNA binding, fluorescence polarization;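 active = highest replicate inhibition at or above 60% at 9 µM, even if other replicates fall short; inactive = all replicates below 60% inhibition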;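 note: 0% = neutral control wells and 100% = 4 µM acridine orange control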
GRK2 aptamer HTS = inhibitors of human GRK2 displacing RNA aptamer. P25098. bead flow cytometry, FAM-aptamer displacement from GRK2. AID 488847. inhibition of aptamer binding, % at 10 µM. 0.59% of 330,000 active;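 active = inhibition of aptamer binding above 40%, roughly 3 SD of noise, on plates passing a quality check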;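 note: median bead fluorescence of bound FAM aptamer so fluorescent compounds give negative values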
GRK2 inh confirm = human GRK2 inhibition confirmation, cherry pick 1 | shares compounds with GRK2 aptamer HTS | bead-bound GRK2, FAM-aptamer displacement, flow cytometry | aptamer displacement, % at 10 µM | 4% of 2,000 active;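 active = aptamer displacement above 40%, near three times the noise of non-fluorescent compounds, on plates passing quality checks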;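 note: negative values mostly reflect intrinsic compound fluorescence rather than true enhancement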
Aptamer quench = quenches fluorescent RNA aptamer, GRK2 hit artifact; Fluorescent RNA aptamer beads, quenching, flow cytometry; active compounds read high; shares compounds with GRK2 aptamer HTS; 110 tested, under 10 active; fluorescence change (kMESF span), kMESF (no concentration beside the values);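 active = compounds whose bead fluorescence drops by more than 37 kMESF across the dose range, marking them as dye quenchers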
Aptamer quench SP = quenches fluorescent RNA aptamer, GRK2 hit artifact; shares compounds with GRK2 aptamer HTS; Carboxyfluorescein RNA aptamer on beads, flow cytometry quenching; active compounds read low; fluorescence response (% of DMSO), % at 10 µM; 2,000 tested, under 10 active; AID 504580;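 active = compounds that quench the bead-bound fluorescent RNA probe, cutting fluorescence to under half of the solvent control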;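 note: counterscreen run without GRK2 so only probe quenching by compound is measured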
GRK2 confirm 2 = confirmation of human GRK2 inhibitors binding RNA aptamer site. bead-bound GRK2, FAM-aptamer displacement, flow cytometry. shares compounds with GRK2 aptamer HTS. 360 tested, under 10 active. inhibition of aptamer binding, % at 10 µM. AID 504782;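 active = inhibition of aptamer binding above 40%, about triple the noise seen with nonglowing compounds, on plates passing quality control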;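 note: negative values mostly come from compounds that fluoresce themselves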
FAM quench SP = counter-screen for GRK2 binding hits: quenchers of fluorescent RNA aptamer; shares compounds with GRK2 aptamer HTS; carboxyfluorescein RNA aptamer beads, flow cytometry quenching; active compounds read low; fluorescence response vs DMSO, % at 10 µM; 360 tested, under 10 active;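 active = response vs DMSO under 50%, meaning signal dropped by over half, treated as fluorescence quencher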;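 note: labelled aptamer on streptavidin beads without GRK2 as a quench counter-screen; 100% = bead fluorescence of DMSO wells and lower means quenching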
Starred values were filed as active, the others as inactive; i = inactive; ? = inconclusive; . = not tested or not shown. An excerpt weighted towards active compounds, which were near 1.3% of everything screened.

SMILES | EBV gp42 block | MEX-5 binding | T cell modulator | Keap1 Nrf2 FP | LANA DNA inh | GRK2 aptamer HTS | GRK2 inh confirm | Aptamer quench SP | others
CSc1ccc(C=O)cc1 | . | . | 968 | -5 | 0 | 73* | -14 | 93
CCN(/N=C/c1ccc(Cl)cc1)c1cc(=O)n(C)c(=O)[nH]1 | -3 | -1 | 201 | -5 | 2 | 92* | -8 | 95
CCOC(=O)C1(CCCc2ccccc2)CCN(CCCn2cccn2)CC1 | 5 | 1 | 167 | 1 | 1 | 93* | -3 | 106
CSC1=NC(=O)/C(=C/c2ccc(SC)cc2)S1 | -45 | -4 | 0 | -7 | 4 | 58* | 2 | 103
O=C(Nc1nc(-c2cccs2)cs1)c1ccc(S(=O)(=O)N2CCCC2)cc1 | -3 | -1 | 193 | -7 | 0 | 19 | -1 | 99
S=C(NC1CCCCC1)N1CCn2cccc2C1c1ccncc1 (stereo unspecified) | -5 | 1 | 296 | 0 | 0 | 2 | . | .
Cn1ccc2c([N+](=O)[O-])cccc2c1=O | -21 | -2 | 190 | 0 | 5 | 0 | . | .
NS(=O)(=O)c1ccc2nc(NC(=O)c3ccc(Br)o3)sc2c1 | 12 | -4 | 429 | 2 | 3 | 54* | 4 | 93
CCc1nnc(NC(=O)C2CCC(CNc3c(N4CCC(C)CC4)c(=O)c3=O)CC2)s1 (stereo unspecified) | -25 | -2 | 530 | 3 | -2 | 0 | . | .
CCOC(=O)N1CCC(n2c(=S)[nH]c3cc(OCC)c(OCC)cc3c2=O)CC1 | 1 | 1 | 319 | -5 | 1 | 11 | . | .
CC(Oc1ccc([N+](=O)[O-])cc1Cl)C(=O)Nc1ccc(C(N)=O)cc1 (stereo unspecified) | -11 | 0 | 181 | 0 | -1 | 95* | 3 | 102
N#C/C(=C\c1ccc(-c2ccc(F)cc2)o1)C(=O)Nc1nc(-c2cccs2)cs1 | 12 | -1 | 241 | -3 | 1 | 0 | . | .
Nc1[nH]ncc1-c1ccc(Cl)cc1 | -8 | 2 | 335 | -1 | 34 | 99* | 1 | 102
Fc1cccc(F)c1/C=N/N1CCOCC1 | -8 | 0 | 400 | 5 | 0 | 4 | . | .
Cc1nn(-c2cccc(Cl)c2)nc1C(=O)Nc1cccc(C(=O)NC2CC2)c1 | . | . | 220 | -5 | -2 | 2 | 1 | 96
CCCCCC(=O)Nc1cccc(C2=NOC3(C2)C[C@@H](C(N)=O)N(C(=O)c2ccc(OC)cc2)C3)c1 (stereo partly specified) | -7 | -4 | 476 | -6 | 2 | 65* | 13 | 102 | Aptamer quench=-125
O=C(NCc1ccccn1)C1CCN(Cc2cnn(-c3ccccc3)c2-n2cccc2)CC1 | 1 | -2 | 310 | 4 | 0 | 0 | 2 | 95
CCc1ccc(CNc2ccc3c(c2)ncn3C(C)(C)C)cc1 | . | 1 | 160 | -7 | -1 | 0 | -6 | 98
CCc1c(C)nc2ncnn2c1N1CCC(C(=O)NCc2cccs2)CC1 | 7 | 3 | 519 | -4 | 0 | 1 | . | .
O=C(CCCn1c(=S)[nH]c2ccccc2c1=O)N1CCN(c2cccc(Cl)c2)CC1 | -66 | 0 | 373 | -2 | 2 | 0 | -3 | 93
O=CN1CCCN(C(=O)CC2C(=O)NCCN2Cc2cccc(Oc3ccccc3)c2)CC1 (stereo unspecified) | . | 0 | 161 | 2 | 1 | 2 | . | .
O=S1(=O)CCC(N=Nc2c(O)n(Cc3ccccc3)c3ccccc23)C1 (stereo unspecified) | -8 | 1 | 152 | 3 | -1 | 66* | -1 | 99
O=C(N/N=C/c1cccnc1)c1cc(O)c(O)c(O)c1 | . | -31* | 7 | -6 | 15 | 44* | -9 | 99
COc1ccc(OCC(=O)Nc2ccccc2Cl)cc1 | -12 | 1 | 238 | 2 | -1 | 1 | . | .
Cc1cc(Cl)cc(C)c1OCCn1ccnc1 | . | 2 | 226 | -3 | 0 | 42* | . | . | GRK2 confirm 2=-23;FAM quench SP=100
SMILES | EBV gp42 block | MEX-5 binding | T cell modulator | Keap1 Nrf2 FP | LANA DNA inh | GRK2 aptamer HTS | GRK2 inh confirm | Aptamer quench SP | others
CC(C)Cc1nc2oc3c(=O)[nH]cnc3c2c2c1CCC2 | -4 | -2 | 492 | -1 | -2 | 93* | 1 | 100
COc1ccc(NC(=S)NNc2ccc(S(=O)(=O)Nc3ccccc3C(=O)O)cc2[N+](=O)[O-])cc1 | -5 | -87* | 981 | 5 | 5 | 48* | 4 | 99
COc1cccc(C2c3[nH]c4ccccc4c3C[C@H]3C(=O)N(CCCO)CC(=O)N23)c1OC (stereo partly specified) | . | 1 | i | 1 | 3 | 0 | . | .
COc1cccc(-c2nc(CS(=O)(=O)CC(=O)NC3CCCC3)c(C)o2)c1 | . | 5 | 219 | -3 | 0 | 0 | . | .
CCc1nnc(NC(=O)c2cccc(S(=O)(=O)N3CCCCC3)c2)s1 | . | -5 | 320 | 3 | -2 | 95* | . | . | GRK2 confirm 2=-9;FAM quench SP=99
Cn1c(SCc2ccccc2Cl)nc2c1c(=O)[nH]c(=O)n2C | . | 3 | 303 | -5 | -1 | 71* | -2 | 95
OCc1cn(-c2ccccc2)nc1-c1cc2ccccc2o1 | 13 | 2 | 375 | -4 | 0 | 0 | . | .
COc1ccccc1Nc1nnc(SCC(=O)N2CCCC2=O)s1 | -31 | 0 | 367 | -6 | 0 | 1 | . | .
C=CCC[C@@H](Cc1ccc(F)cc1)C(=O)OC[C@@H](NC(=O)[C@@H](CC=C)CC(=O)N[C@@H](CO)Cc1ccccc1)C(C)(C)C | . | . | 198 | 0 | 0 | 1 | . | .
O=C(Nc1ccccc1)C(=O)Nc1ccccn1 | 0 | -2 | 191 | 2 | 0 | 47* | 0 | 92
Cc1ccccc1C(=O)N1CCC(C(=O)N(C)CC(=O)Nc2cccc(F)c2)CC1 | . | 3 | 278 | -6 | -2 | 51* | . | . | GRK2 confirm 2=18;FAM quench SP=102
O=C1C=CC(=O)C(CNc2ccc(C(=O)OCc3ccccc3)cc2)=C1 | . | . | . | 1 | 1 | . | . | .
CC(C)N1CCC(N2CCN(C3CCCCCC3)CC2CCO)CC1 (stereo unspecified) | -6 | -1 | 211 | -3 | 0 | 0 | . | .
CCOc1ccc(N=Nc2c(=O)[nH]n3c(=O)c4c([nH]c23)CCCC4)cc1 | -12 | ? | i | -6 | -2 | 2 | . | .

Bioassay records (PubChem)
